Assay results from PMC8513424 (Laryngoscope Investigative Otolaryngology, 2021).
pIC50: −log10 of the molar value. Where two headings read alike, the source gives them in different places.

Assays:
[1] = tested on: patients with NF2 or sporadic meningioma; assay: Pilot 1 safety and tolerability; assay type: in vivo, human
In short: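 Pilot 1 was a subset of a phase I, 3 + 3 dose-escalation study of the oral test compound in solid tumors. Dosing started at 30 mg three times weekly for 3 weeks, then 1 week off, per 28-day cycle. Adults (≥18 y, ECOG 0-1) had NF2-associated or sporadic VS/meningioma with ≥15% volumetric growth on pre-enrollment MRI. Toxicities were graded by CTCAE v4.0.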

[2] = tested on: NF2‐associated or sporadic VS or meningiomas; assay: Pilot 1 tumor volumetric measurement by MRI; assay type: in vivo, human
[3] = tested on: hearing of patients with NF2; assay: Pilot 1 audiograms; assay type: in vivo, human
[4] = Pilot 2 plasma AR‐42 concentration by LC‐MS/MS; assay type: in vivo, human; details: 40 mg; for Concentration in plasma, Before surgery: mean of three trials
In short: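 Dosing was 40 mg orally three times weekly for 3 weeks before surgery. Venous blood was drawn at induction of anesthesia and again at tumor removal (about 3-4 h after surgery start). Plasma was separated by cold centrifugation and kept frozen. Drug was quantified by LC-MS/MS against a standard curve, as the mean of three runs. Pre-operative and removal-time levels were compared by paired t-test (P ≤ .05).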

[5] = tested on: p‐AKT, p‐S6 and p‐ERK in VS and meningioma; assay: Pilot 2 fluorescent Western blotting of resected tumors; assay type: in vivo, human
In short: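 Patients took 40 mg of the test compound orally three times weekly for 3 weeks before resection. VS were split into peripheral capsule and center. Tumor lysates were run on fluorescent Western blots for p-AKT, total AKT, p-S6, total S6, p-ERK and total ERK. Phospho/total ratios were expressed as percent of an untreated banked VS or meningioma set as 100%.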

[6] = tested on: AKT phosphorylation in primary human VS cells; assay: AKT phosphorylation in primary VS cells; assay type: cell-based; details: Figure S2
[7] = tested on: human VS cells; details: cited from earlier work
[8] = tested on: NF2‐deficient benign meningioma Ben‐Men‐1 cells; details: cited from earlier work
[9] = tested on: schwannoma xenografts; details: cited from earlier work
[10] = Patient 1.1, 837 days on AR‐42, Left parieto‐occipital Meningioma
[11] = Patient 1.1, 837 days on AR‐42, Right neck Schwannoma
[12] = Patient 1.1, Left parieto‐occipital Meningioma
[13] = Patient 1.1, Right IAC Schwannoma
[14] = Patient 1.1, Right neck Schwannoma
[15] = Patient 1.2, 84 days on AR‐42, Right intradural C1 Meningioma
[16] = Patient 1.2, Left trigeminal Schwannoma
[17] = Patient 1.2, Right intradural C1 Meningioma
[18] = Patient 1.4, 275 days on AR‐42, Left IAC Schwannoma
[19] = Patient 1.4, 275 days on AR‐42, Left posterior fossa Meningioma
[20] = Patient 1.4, Left IAC Schwannoma
[21] = Patient 1.4, Left posterior fossa Meningioma
[22] = Patient 1.4, Let foramen magnum Meningioma
[23] = Patient 1.4, Right IAC Schwannoma
[24] = Patient 1.4, Right anterior falx Meningioma
[25] = Patient 1.5, 134 days on AR‐42, Right petroclinoid Meningioma
[26] = Patient 1.5, Right petroclinoid Meningioma
[27] = Patient 1.6, 58 days on AR‐42, Right IAC Schwannoma
[28] = Patient 1.6, Left IAC Schwannoma
[29] = Patient 1.6, Right IAC Schwannoma
[30] = Patient 1.7, Left IAC Schwannoma
[31] = Patient 1.7, Left prepontine cistern Meningioma
[32] = post‐treatment vs on AR‐42, of 11
[33] = pre‐treatment to on‐treatment, of 15

## CC(C)[C@H](C(=O)Nc1ccc(C(=O)NO)cc1)c1ccccc1 [AR‐42]
[1]; Patient 1.7, 80 mg, after 10 days of treatment, or 5 doses
  Dose‐limiting toxicity: grade 4 psychiatric disorder
[1]; Pilot 1, 60 mg
  Tolerability: generally well tolerated
[1]; Pilot 1, 60‐80 mg
  Arrhythmias or QT prolongations: no reported arrhythmias or QT prolongations of any grade
[2]; 11 evaluable lesions
  Median on‐treatment estimated annual growth rate: 22%
  Median post‐treatment estimated annual growth rate: 10%
[2]; [10]
  % Volume growth on Rx: 54%
  On Rx response: PD (progressive disease (>20% increase in volume))
[2]; Patient 1.1, 837 days on AR‐42, Right IAC Schwannoma
  % Volume growth on Rx: −2%
[2]; [11]
  % Volume growth on Rx: 52%
  On Rx response: PD (progressive disease (>20% increase in volume))
[2]; [12]
  Change in GR Pre to On Rx (%): −128%
  Change in GR Pre to post Rx: −26%
  Est. annual growth rate On Rx (%): 23%
  Est. annual growth rate Post Rx: 125%
[2]; [13]
  Change in GR Pre to On Rx (%): −61%
  Change in GR Pre to post Rx: −10%
  Est. annual growth rate On Rx (%): −1%
  Est. annual growth rate Post Rx: 50%
[2]; [14]
  Change in GR Pre to On Rx (%): −69%
  Change in GR Pre to post Rx: −79%
  Est. annual growth rate On Rx (%): 22%
  Est. annual growth rate Post Rx: 12%
[2]; Patient 1.2, 84 days on AR‐42, Left trigeminal Schwannoma
  % Volume growth on Rx: −9%
[2]; [15]
  % Volume growth on Rx: 26%
  On Rx response: PD (progressive disease (>20% increase in volume))
[2]; [16]
  Change in GR Pre to On Rx (%): −54%
  Change in GR Pre to post Rx: −11%
  Est. annual growth rate On Rx (%): −46%
  Est. annual growth rate Post Rx: −3%
[2]; [17]
  Change in GR Pre to On Rx (%): 122%
  Change in GR Pre to post Rx: −6%
  Est. annual growth rate On Rx (%): 138%
  Est. annual growth rate Post Rx: 10%
[2]; [18]
  % Volume growth on Rx: 60%
  On Rx response: PD (progressive disease (>20% increase in volume))
[2]; [19]
  % Volume growth on Rx: −24%
  On Rx response: PR (partial response (>20% decrease in volume))
[2]; Patient 1.4, 275 days on AR‐42, Let foramen magnum Meningioma
  % Volume growth on Rx: −19%
[2]; Patient 1.4, 275 days on AR‐42, Right IAC Schwannoma
  % Volume growth on Rx: 9%
[2]; Patient 1.4, 275 days on AR‐42, Right anterior falx Meningioma
  % Volume growth on Rx: 0%
[2]; [20]
  Change in GR Pre to On Rx (%): −10%
  Change in GR Pre to post Rx: 20%
  Est. annual growth rate On Rx (%): 92%
  Est. annual growth rate Post Rx: 122%
[2]; [21]
  Change in GR Pre to On Rx (%): −170%
  Change in GR Pre to post Rx: −125%
  Est. annual growth rate On Rx (%): −37%
  Est. annual growth rate Post Rx: 8%
[2]; [22]
  Change in GR Pre to On Rx (%): −158%
  Change in GR Pre to post Rx: −138%
  Est. annual growth rate On Rx (%): −30%
  Est. annual growth rate Post Rx: −10%
[2]; [23]
  Change in GR Pre to On Rx (%): −133%
  Est. annual growth rate On Rx (%): 18%
[2]; [24]
  Change in GR Pre to On Rx (%): 0%
  Change in GR Pre to post Rx: 0%
  Est. annual growth rate On Rx (%): 0%
  Est. annual growth rate Post Rx: 0%
[2]; [25]
  % Volume growth on Rx: 104%
  On Rx response: PD (progressive disease (>20% increase in volume))
[2]; [26]
  Change in GR Pre to On Rx (%): 41%
  Change in GR Pre to post Rx: −232%
  Est. annual growth rate On Rx (%): 241%
  Est. annual growth rate Post Rx: −32%
[2]; Patient 1.6, 58 days on AR‐42, Left IAC Schwannoma
  % Volume growth on Rx: 15%
[2]; [27]
  % Volume growth on Rx: 40%
  On Rx response: PD (progressive disease (>20% increase in volume))
[2]; [28]
  Change in GR Pre to On Rx (%): 64%
  Change in GR Pre to post Rx: 32%
  Est. annual growth rate On Rx (%): 93%
  Est. annual growth rate Post Rx: 61%
[2]; [29]
  Change in GR Pre to On Rx (%): 187%
  Est. annual growth rate On Rx (%): 245%
[2]; Patient 1.7, 10 days on AR‐42, Left IAC Schwannoma
  % Volume growth on Rx: 4%
[2]; Patient 1.7, 10 days on AR‐42, Left prepontine cistern Meningioma
  % Volume growth on Rx: −9%
[2]; [30]
  Change in GR Pre to On Rx (%): 13%
  Est. annual growth rate On Rx (%): 50%
[2]; [31]
  Change in GR Pre to On Rx (%): −120%
  Est. annual growth rate On Rx (%): −113%
[2]; estimated percent annual growth rates
  Share of tumors with stable growth: 20%
[2]; of 7 meningiomas
  Meningiomas progressed on AR‐42: three
  Meningiomas stable or regressed on AR‐42: Four
[2]; of 8 VS
  VS progressed on AR‐42: three
  VS stable on AR‐42: Five
[2]; of 15 evaluable tumors
  Tumors with stable disease on AR‐42: eight
[2]; of 15 tumors
  Share of tumors with partial response: 7%
[2]; on AR‐42
  Decrease in volume of the tumor with partial response: 24%
[2]; posterior fossa meningioma of Patient 1.4
  Duration of partial response: 3 years
[2]; [32]
  Tumors that rebounded in growth rate (increased more than 20%) after termination: 4
  Tumors with growth rate decreased after termination: 3
  Tumors with growth rate not changed after termination: 4
[2]; [33]
  Tumors with increased growth rates (>20% increase): four
  Tumors with reduced growth rates (>20% decrease in growth rate): eight
  Tumors with stable growth rates (± <20% change): three
[2]; pre‐treatment to on‐treatment, P = 0.259
  Median reduction in annual growth rate: −54%
[3]; Patient 1.6, from 17 db at initiation
  Pure tone average (PTA) after treatment: 55 db
[3]; patients 1.1, 1.4 and 1.7
  Measurable hearing in the contralateral ear on AR‐42: remained stable
[4]; Patient # 2.1 (VS)
  Concentration in plasma, At tumor removal: 303.7 nM
  Concentration in plasma, Before surgery: 362.3 nM
[4]; Patient # 2.2 (VS)
  Concentration in plasma, At tumor removal: 121.1 nM
  Concentration in plasma, Before surgery: 224.2 nM
[4]; Patient # 2.4 (VS)
  Concentration in plasma, At tumor removal: 36.8 nM
  Concentration in plasma, Before surgery: 61.8 nM
[4]; Patient # 2.6 (VS)
  Concentration in plasma, At tumor removal: 3.4 nM
  Concentration in plasma, Before surgery: 3.5 nM
[4]; Patient # 2.7 (meningioma)
  Concentration in plasma, At tumor removal: 72.9 nM
  Concentration in plasma, Before surgery: 99.1 nM
[4]; first three patients with VS, before and at tumor removal
  Plasma concentration of AR‐42: 62 to 360 nM
[4]; patient with meningioma
  Plasma level after anesthesia: 73 nM
  Plasma level before anesthesia: 99 nM
[5]; Patient 2.7, vs untreated meningioma
  p‐S6 in meningioma: reduction in p‐S6
[5]; Patient 2.7, vs untreated meningioma tumors
  p‐AKT in meningioma: not reduced
[5]; vs untreated VS, 40 mg
  Levels of p‐ERKs and p‐S6 in AR‐42‐treated VS: substantially reduced in three of four
  p‐AKT levels in AR‐42‐treated VS tumors: decreased p‐AKT levels in three of four
[6]
  AKT phosphorylation in primary human VS cells: reduced AKT phosphorylation
[7]; read-out: IC50, growth inhibition of human VS cells
  pIC50: 6.30
[7]; read-out: IC50 for schwannomas, previous in vitro studies
  pIC50: ~6.30
[8]; read-out: IC50, Ben‐Men‐1 cells
  pIC50: 6.00
[8]; read-out: IC50 for meningiomas, previous in vitro studies
  pIC50: ~6.00
[9]
  AKT activation in schwannoma xenografts: decreased AKT activation
  Apoptosis in schwannoma xenografts: induced apoptosis
  Growth of schwannoma xenografts: inhibited the growth of schwannoma xenografts
